Sampled rows, rich in hits. Any-hit rate of the full collection: about 2%.
SIAE inh: inhibitors of human sialic acid acetylesterase SIAE. SIAE FP-Rh probe binding, fluorescence polarization. inhibition, % at 9.66 µM. actives 0.69% (n = 370,000). AID 1053197;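 active = inhibition above a cutoff: mean of compounds within the control limits plus 3 SD of those, cut at about 17% in these data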;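 also: 0% = plate median of compound wells and 100% = probe without SIAE protein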
PAD4 FP inh: blocks human protein arginine deiminase 4. recombinant PAD4, RCA probe fluorescence polarization. actives 0.41% (n = 330,000). Q9UM07. AID 485272. inhibition, % at 6.36 µM;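 active = percent inhibition above a cutoff equal to the mean of all tested compounds plus 3 SD, cut at about 15% in these data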;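 also: 0% = PAD4 with RCA probe and DMSO and 100% = probe without PAD4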
TCR CD3 inh: human TCR-CD3 binding inhibition; inhibition, % at 9.4 µM; actives 0.37% (n = 360,000); TAMRA-labeled TCR probe fluorescence, biochemical;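 also: recombinant mutant TCR 2C K166C tagged with TAMRA read by polarization; 0% = receptor in buffer alone and 100% = receptor with positive control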
mABHD4 FP: inhibitors of mouse ABHD4 | Q8VD66 | purified mABHD4, FP-Rh probe fluorescence polarization | inhibition, % at 8.92 µM | actives 0.54% (n = 370,000);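 active = inhibition exceeding the mean over every tested compound plus 3 SD, cut at about 30% in these data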;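 also: 0% = plate median of compound wells and 100% = S159A mutant with DMSO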
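Assay system: mABHD4 protein; medium: HEPES pH 7.0, NaCl, Pluronic buffer; dosing: 8.92 µM, single dose; schedule: 45 min + 60 min at 25 °C; signal: FP readout, ex 525 nm / em 598 nm; read-out: normalized percent inhibition of probe labeling; repeats: single replicate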
HTRA1 inh: HTRA1 (human) protease inhibition; AID 504803; Q92743; recombinant HTRA1, FP-rhodamine activity-based probe, fluorescence polarization; actives 0.5% (n = 340,000); inhibition, % at 5.96 µM; in the data active = inhibition above about 36%;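 also: 0% = enzyme with DMSO and 100% = wells lacking enzyme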
Target sequence (Q92743 whole entry, looked up): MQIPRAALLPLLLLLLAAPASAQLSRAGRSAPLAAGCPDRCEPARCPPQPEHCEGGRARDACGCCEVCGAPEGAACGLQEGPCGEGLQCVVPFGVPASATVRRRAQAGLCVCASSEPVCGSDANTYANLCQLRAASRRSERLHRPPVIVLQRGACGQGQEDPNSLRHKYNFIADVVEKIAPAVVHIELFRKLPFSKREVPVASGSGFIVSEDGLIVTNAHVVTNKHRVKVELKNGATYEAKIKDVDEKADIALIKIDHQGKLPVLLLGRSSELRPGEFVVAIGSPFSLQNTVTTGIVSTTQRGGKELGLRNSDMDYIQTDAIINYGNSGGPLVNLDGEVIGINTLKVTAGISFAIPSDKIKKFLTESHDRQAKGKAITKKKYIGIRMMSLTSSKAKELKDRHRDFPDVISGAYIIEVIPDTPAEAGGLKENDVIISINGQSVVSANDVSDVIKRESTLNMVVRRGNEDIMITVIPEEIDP
TDP2 inh: TDP2 (human) inhibition, absorbance primary screen | recombinant TDP2, T5PNP hydrolysis, p-nitrophenol absorbance 415 nm | inhibition, % at 12.8 µM | AID 720702 | O95551 | actives 0.34% (n = 370,000);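 active = inhibition above the mean of all tested compounds plus 3 SD, set per campaign, cut at about 25% in these data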;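 also: 0% = DMSO with enzyme and 100% = buffer with substrate but no TDP2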
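Assay system: recombinant human TDP2 / Reagent: T5PNP substrate at 5 mM, a TopII-DNA adduct mimic / Measured by: epi absorbance from released p-nitrophenol / Evaluation: % inhibition relative to enzyme-containing and enzyme-free wells / Control set: enzyme-free and DMSO wells / Replicates: each compound tested once, singlicate / Schedule: enzyme reaction with compound for 2 h at 37 °C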
PAD4 FP conf: PAD4 (human) inhibition, confirmed. shares compounds with PAD4 FP inh. recombinant PAD4, RCA probe fluorescence polarization. inhibition, % at 6.36 µM. actives 28% (n = 1,200);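 active = mean inhibition across replicates above the hit cutoff set by the earlier primary screen, cut at about 15% in these data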;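 also: inhibitors block active-site labeling by the probe so polarization falls; 0% = PAD4 with probe and DMSO and 100% = probe without PAD4 enzyme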
HTRA1 conf: confirmation of human HTRA1 inhibitors; inhibition, % at 5.96 µM; actives 66% (n = 1,600); recombinant HTRA1, FP-rhodamine activity-based probe, fluorescence polarization; shares compounds with HTRA1 inh; AID 540248;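 active = mean inhibition over three repeats above a set limit taken from the earlier primary screen, cut at about 37% in these data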;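 also: 0% = HTRA1 with DMSO and 100% = wells lacking HTRA1; inhibitors block probe binding so polarization drops and inhibition rises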
BSA TAMRA ctr: interferes with TAMRA-BSA probe, flagging TCR-CD3 hits; shares compounds with TCR CD3 inh; TAMRA-labeled BSA probe fluorescence counterscreen; inhibition, % at 9.4 µM; actives 10% (n = 1,200); AID 652035; in the data active = inhibition above about 23%;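 also: 0% = buffer low control and 100% = reference high control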
TCR-CD3 inh conf: confirmation of human TCR-CD3 interaction inhibitors. shares compounds with TCR CD3 inh. actives 48% (n = 1,200). TAMRA-labeled TCR probe fluorescence binding assay. inhibition, % at 9.4 µM
mABHD4 conf: ABHD4 (mouse) inhibition, FP confirmation. shares compounds with mABHD4 FP. purified mABHD4, FP-Rh probe fluorescence polarization. inhibition, % at 8.92 µM. actives 55% (n = 1,800). AID 720658;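 active = mean inhibition across replicates above the hit cutoff set in the primary screen, cut at about 30% in these data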;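 also: 0% = wild-type ABHD4 with DMSO and 100% = catalytically dead S159A mutant with DMSO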
TDP2 inh conf: human TDP2 inhibition, confirmation. shares compounds with TDP2 inh. recombinant human TDP2, absorbance read-out. inhibition, % at 12.8 µM. actives 22% (n = 1,100). AID 743263; in the data active = inhibition above about 25%;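 also: 0% = vehicle with enzyme and 100% = no enzyme buffer only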
* hit, by the source's call; / = no result given. Rule as the data show it, unless noted: active = inhibition above about 19%; inactive = the rest.

SMILES | SIAE inh | PAD4 FP inh | TCR CD3 inh | mABHD4 FP | HTRA1 inh | TDP2 inh | PAD4 FP conf | mABHD4 conf | TDP2 inh conf | others
CCN(CC)c1ccc(N=Cc2c(C)[nH]c3ccccc23)cc1 | 14 | 25* | -5 | 36* | 50* | 8 | 3 | 30* | / | HTRA1 conf=22
CC(=O)Nc1cccc(C(=O)OCC(=O)NCc2ccc(F)cc2)c1 | 1 | -4 | 2 | -2 | -6 | 8 | / | / | /
CC1(C)CC(=O)C(C=Nc2ccc(N)cc2)=C(O)C1 | 11 | 40* | 23* | 35* | 26 | 54* | 5 | -7 | -10 | BSA TAMRA ctr=0;TCR-CD3 inh conf=-1
Clc1ccc([C@H]2OC[C@@]3(CNCc4ccccc4)CS[C@H](c4ccc(Cl)cc4)N23)cc1 | 2 | / | / | -16 | / | -5 | / | / | /
CC[C@]12CCCN3CCc4c(n(c5ccccc45)[C@](O)(C(=O)OC)C1)[C@@H]32 | 0 | 2 | 8 | -4 | -2 | -3 | / | / | /
Fc1cccc(Cl)c1/C=N/Nc1ccccn1 | -2 | -1 | 4 | 7 | 1 | 1 | / | / | /
CCCCc1ccc(NC(=S)NCc2cccc(OC)c2)cc1 | -5 | -4 | -12 | -39 | -31 | -11 | / | / | /
CN(CC(=O)NC1CC1)S(=O)(=O)c1cc(Cl)ccc1Cl | 0 | / | -7 | 3 | 1 | 0 | / | / | /
COc1ccc(C(C)(NC(C)=O)c2nc(-c3ccc(F)c(Cl)c3)cs2)cc1 (centres undefined) | -7 | / | 2 | -25 | / | 2 | / | / | /
O=C(NNC(=O)c1ccc2c(=O)n3c(nc2c1)CCC3)c1ccc(Cl)cc1 | 3 | -1 | 4 | -4 | 1 | 6 | / | / | /
CC(=O)Nc1ccc(S(=O)(=O)NCc2ccc3c(c2)cc(C)n3C)cc1 | 15 | 16* | 54* | 46* | 27 | -8 | 7 | -13 | / | BSA TAMRA ctr=-1;TCR-CD3 inh conf=1
Cc1nnc(N/N=C/c2ccccc2O)n1N | 16 | 41* | 0 | 1 | 18 | 59* | 1 | / | 26*
COc1ccc(C2c3sc(=O)[nH]c3SC3C4CCC(C4)C23)cc1OC (centres undefined) | 5 | 9 | 1 | 2 | -20 | -6 | / | / | /
COc1ccc(C(C[N+](=O)[O-])c2c(C)[nH]n(-c3ccccc3)c2=O)cc1 (centres undefined) | -2 | 17* | -5 | -6 | 10 | 75* | 11 | / | 69*
O=C(C1CCOCC1)N1CCCC(N2CCN(c3ccc(F)cc3)CC2)C1 (centres undefined) | 13 | 3 | 1 | 6 | -6 | 11 | / | / | /
O=C1C(Cl)=C(NCCCN2CCOCC2)C(=O)c2ccccc21 | 2 | / | -7 | 3 | 6 | 7 | / | / | /
O=C1C=C(N2CCOCC2)c2ccccc2C1=O | -10 | 60* | 1 | 24 | 21 | 65* | 66* | / | 86*
COc1cc(/C=N\Nc2nncn2N)ccc1OC(C)=O | 2 | 31* | -4 | 6 | -17 | 57* | 7 | / | 5
N#Cc1sc2nc(-c3ccccc3)cc(-c3ccco3)c2c1N | 8 | 46* | -2 | 15 | 43* | 54* | 116* | / | 56*
O=C1/C(=C\c2ccc([N+](=O)[O-])cc2)CCc2ccccc21 | 1 | 1 | -4 | -9 | -2 | -9 | / | / | /
CCOc1cc(/C=C2\C(=O)N(CCC#N)N=C2C)ccc1OCC(N)=O | 8 | 57* | 0 | 6 | 2 | 77* | -6 | / | 18
O=C(O)c1ccccc1C1=Nc2ccc(O)cc2Oc2cc(O)ccc21 | 13 | 26* | 34* | 30* | 17 | 8 | 35* | 61* | / | BSA TAMRA ctr=57*;TCR-CD3 inh conf=47*
COC(=O)c1ccccc1NC(=O)CSc1nc(C)cc(C)n1 | 1 | -3 | 1 | 2 | -3 | 7 | / | / | /
CN(C)c1ccc(NC2=C(Cl)C(=O)c3ccccc3C2=O)cc1 | 10 | 28* | -3 | 43* | 63* | 22 | 16* | 54* | / | HTRA1 conf=58*
COc1ccc(-c2cc(=O)n(CCC#N)[nH]2)cc1 | 4 | 70* | 6 | 2 | 3 | 92* | 2 | / | 9
SMILES | SIAE inh | PAD4 FP inh | TCR CD3 inh | mABHD4 FP | HTRA1 inh | TDP2 inh | PAD4 FP conf | mABHD4 conf | TDP2 inh conf | others
COc1ccc(CCC(C)N2CCC(CO)(Cc3ccccc3)CC2)cc1 (centres undefined) | -1 | -4 | 2 | 1 | 1 | 4 | / | / | /
CCN1CCc2c(sc(NC(=O)c3ccc4ccccc4c3)c2C(N)=O)C1 | -11 | -1 | 1 | -4 | -33 | -7 | / | / | /
Cc1no[n+]([O-])c1COc1cccc(/C=N/Nc2nncn2N)c1 | 0 | 32* | -7 | -3 | -8 | 61* | 5 | / | 10
O=C(O)c1ccc(-n2nnc3ccccc32)c([N+](=O)[O-])c1 | 6 | 0 | 1 | 0 | 3 | 1 | / | / | /
Cc1ccccc1C(=O)Nc1ccnn1C1CCN(Cc2ccncc2)CC1 | -5 | -3 | 8 | -9 | 2 | -11 | / | / | /
COC(=O)C1C(O)=C(C=Nc2ccc(N)cc2)C(=O)CC1(C)C (centres undefined) | 16 | 47* | 26* | 38* | 27 | 54* | 3 | 5 | -4 | BSA TAMRA ctr=-5;TCR-CD3 inh conf=1
COc1ccc(-n2[nH]c(C)cc2=O)cc1 | 5 | 64* | 4 | 5 | 2 | 71* | 3 | / | 33*
O=C(N/N=C1\C/C(=N\NC(=O)c2ccncc2)c2ccccc21)c1ccncc1 | 7 | 44* | -5 | 39* | 29 | 19 | -15 | 29 | /
CC(=O)N(C1=C(Cl)C(=O)c2ccccc2C1=O)C1CCCCC1 | 12 | 17* | 0 | 11 | 12 | 57* | 12 | / | 47*
Cn1nc(-c2ccccn2)nc2c(=O)n(C)c(=O)nc1-2 | -6 | 74* | -8 | -1 | 28 | 91* | 67* | / | 85*
CC(C)(C)N1Cc2nnn(CC3CCCCC3)c2-c2cc(F)ccc2S1(=O)=O | -1 | / | / | -2 | / | 7 | / | / | /
